Screening results: PubChem BioAssay, several laboratories
This is a sample that favours compounds with a hit; in the whole collection about 9.6% have one here.
TNAP act hiacc = TNAP activators at high phosphate acceptor level, primary screen, biochemical, luminescence, uHTS; activation factor at 20 µM; 200,000 tested, under 10 active; Alkaline phosphatase, tissue-nonspecific isozyme (Homo sapiens), P05186; purified TNAP, CDP-star luminescence, 1 M DEA, 30 min; stronger effect = higher value; 0 = EDTA background, 1 = DMSO-only activity;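 active = activation factor at least 2 at 20 µM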
Target sequence (P05186 whole entry, looked up): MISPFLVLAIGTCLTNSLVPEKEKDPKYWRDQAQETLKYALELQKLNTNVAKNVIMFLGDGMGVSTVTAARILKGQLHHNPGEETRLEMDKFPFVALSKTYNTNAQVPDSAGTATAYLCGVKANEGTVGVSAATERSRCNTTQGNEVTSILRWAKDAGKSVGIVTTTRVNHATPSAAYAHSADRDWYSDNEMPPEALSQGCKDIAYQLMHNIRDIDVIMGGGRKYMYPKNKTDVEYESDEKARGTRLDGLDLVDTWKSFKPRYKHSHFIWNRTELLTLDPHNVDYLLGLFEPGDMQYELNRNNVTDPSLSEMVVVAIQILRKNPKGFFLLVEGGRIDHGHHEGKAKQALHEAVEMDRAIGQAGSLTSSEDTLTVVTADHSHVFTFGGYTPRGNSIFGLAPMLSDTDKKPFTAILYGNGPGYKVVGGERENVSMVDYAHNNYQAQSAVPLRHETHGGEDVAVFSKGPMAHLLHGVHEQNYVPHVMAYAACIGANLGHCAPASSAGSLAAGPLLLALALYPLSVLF
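Assay system: human TNAP; Input: enzyme diluted 1/800 final; Reagent: CDP-star luminogenic substrate at 100 µM final; Timing: 30 min, room temperature; Signal: luminescence; Evaluation: TNAP activation factor scaled between EDTA and DMSO control wells.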
TNAP inh hi DEA = human TNAP enzyme inhibitors, primary screen, biochemical, luminescent, high phosphate acceptor level, uHTS; Alkaline phosphatase, tissue-nonspecific isozyme (Homo sapiens), P05186; purified TNAP, CDP-star luminescence, 1 M DEA; inhibition, % at 20 µM; 0.03% of 200,000 active;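 active = over 50% inhibition of tissue-nonspecific alkaline phosphatase at 20 µM in the single-dose screen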;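 note: plate controls were DMSO wells for no effect and EDTA-quenched wells as full inhibition for full effect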
PTEN del growth = growth suppression of PTEN-null HCT116, primary screen, cell-based, CellTiter-Glo | HCT116 PTEN-null viability, 60 h; stronger effect = lower value | viability, % at 10 µM | 1.2% of 140,000 active | AID 827, 2007;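 active = viability at or below a set limit, 4 SD under the median of all tested compounds, cut at about 3.7% in these data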;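 note: PTEN knockout HCT116 line with beta catenin targeted HCT116 as companion control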
bCat KO growth = primary screen for growth suppressors in beta-catenin knockout HCT116 cells (colon tumor, human). HCT116 beta-catenin knockout viability, CellTiter-Glo, 60 h; stronger effect = lower value. viability, % at 10 µM. 1.5% of 140,000 active. AID 818, 2007;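 active = viability at or under a set limit, the compound median less 4 SD, cut at about 6% in these data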;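 note: 0% = Hyamine 1622 control at 20 µM and 100% = untreated cell control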
L major viab = Leishmania major promastigote growth inhibition, primary screen; inhibition, % at 10 µM; 9% of 200,000 active; Leishmania major promastigotes, resazurin fluorescence viability; AID 1063, 2008; in the data active = inhibition above about 50%;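 note: promastigotes grown with compound for 44 hours at 28 °C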
TNAP inh no acc = human TNAP enzyme inhibitors, primary screen, biochemical, luminescent, no phosphate acceptor, uHTS; inhibition, % at 20 µM; purified TNAP, CDP-star luminescence, 30 min; 0.26% of 200,000 active;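 active = tissue-nonspecific alkaline phosphatase inhibition above about 50% at 20 µM in the single-dose screen, limit read from the data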;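 note: 0% = DMSO negative control and 100% = EDTA positive control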
* = called active by the depositor; x = no result shown.

SMILES	TNAP act hiacc	TNAP inh hi DEA	PTEN del growth	bCat KO growth	L major viab	TNAP inh no acc
O=C(NCc1ccc(F)cc1)c1c2c(nc3ccccc13)CCC2	1	-4	x	x	-6	3
Cc1ccc(N(CCC#N)C(=O)CSc2ccc3c(c2)OCCO3)cc1	1	-2	104	95	6	-10
CCN(CC)CCCN(Cc1cc2cc3c(cc2[nH]c1=O)OCO3)C(=S)Nc1ccccc1OC	1	-4	x	x	-4	-2
O=C(O)c1ccc(Nc2ncnc3c2cnn3Cc2ccccc2)cc1	1	-1	x	x	-7	-8
Cc1ccc(Cn2ccc(NC(=O)c3cc(-c4ccc(F)cc4)on3)n2)cc1	1.1	-5	98	95	40	-4
COC(=O)c1ccccc1N/C=C/C(=O)c1ccc(Br)cc1	1	0	89	85	73*	-11
O=S1(=O)N=C(N/N=C/C=C/c2ccccc2)c2ccccc21	1	-4	96	77	22	-16
CCCCn1c(=NC(=O)c2ccco2)c(C(=O)OCC)cc2c(=O)n3ccccc3nc21	1	-2	83	77	51*	-9
COc1cccc(CNc2ccc([N+](=O)[O-])c(NCC(=O)O)n2)c1	0.9	7	x	x	-9	5
FC(F)(F)c1cccc(N2CCN(Cc3ccoc3)CC2)c1	1	1	100	87	93*	-6
CCc1nc2ccc(C(=O)NCc3ccco3)cc2nc1CC	1	-1	91	95	8	-3
CCN(CC)C(=O)C1CCN(CC2CC=CCC2)CC1 (stereo not given)	1	-1	99	93	84*	-11
O=C(Nc1ccccc1-c1ccccc1)NC1CC2CCCC(C1)N2Cc1ccc(F)cc1 (stereo not given)	1.2	-19	x	x	69*	-174
C=CCNC(=O)/C(C#N)=C/c1ccccc1[N+](=O)[O-]	1	0	83	83	4	-10
O=S(=O)(c1ccccc1Cl)N1CCC(O)(c2cccnc2)CC1	1.1	-6	x	x	-5	-11
O=[N+]([O-])c1cc(CN2CCOCC2)c2cccnc2c1O	0.9	7	x	x	-4	-6
Cn1cccc1/C=C1\CC(C(C)(C)C)C/C(=C\c2cccn2C)C1=O (stereo not given)	0.8	15	59	59	87*	24
Cc1ccc(NC(=O)C(OC(=O)c2cc(C)oc2C)c2ccccc2)cc1 (stereo not given)	1	-2	60	64	52*	-16
COc1cc(/C=N/NC(=O)c2cc(-c3c(C)nn(-c4ccccc4)c3C)n[nH]2)ccc1O	1	1	x	x	43	-44
Cc1nn(-c2ccccc2Cl)c(Cl)c1/C=N/Nc1nc2ccccc2s1	1	-2	55	61	59*	-2
CCS(=O)(=O)NCC(c1cccnc1)N1CCN(c2ccccc2F)CC1 (stereo not given)	1.1	-6	103	92	78*	-12
CCOC(=O)C1(Cc2ccccc2)CCN(C2Cc3ccccc3C2)CC1	1.1	-5	x	x	83*	-8
CCOC(=O)c1c(C)n(-c2ccc(C)cc2)c2ccc(O)c(CN(C)C)c12	1.1	-6	x	x	99*	-8
CN(C)C(=O)CSc1nnc(-c2ccncc2)n1Cc1ccco1	1	-3	x	x	-6	-17
CCOc1ccc(/C=N/OCC(=O)NC(c2ccccc2)c2ccccc2)cc1	1.1	-8	58	65	77*	-14
SMILES	TNAP act hiacc	TNAP inh hi DEA	PTEN del growth	bCat KO growth	L major viab	TNAP inh no acc
COc1ccc(/C=N/NC(N)=S)cc1OC(=O)c1ccccc1	0.9	7	90	89	79*	-4
Cc1c(C(=O)Nc2ccc(F)cc2)c2ccccn2c1CCc1ccncc1	1	0	74	82	12	-6
CCCN(CCC)CCCNS(=O)(=O)c1cc(Br)cc2c1N(C(C)=O)CC2	1	-2	99	102	87*	-3
Cc1ccc(NC(=S)NNC(=O)c2ccccc2O)c(C)c1	1	2	x	x	-2	-138
CC(NC(=O)CCCOc1ccc(Cl)cc1)c1ccccc1 (stereo not given)	1	1	96	89	-3	-13
COc1ccc2nc(Nc3nc4cc5c(cc4s3)OCO5)sc2c1	1.1	-8	77	78	55*	-169
Cc1cccc(N2CCc3c2nc2ccc(Br)cc2c3N)c1	1	4	40	49	100*	-4
COc1ccc(N=Cc2ccc(-c3ccccc3)o2)cc1	1	-4	x	x	-4	-8
Cc1ccc(C(=O)Nc2ccccc2C(=O)N2CCCC2)cc1[N+](=O)[O-]	1.1	-6	98	88	58*	-12
Cc1cccc(Nc2nc(N)c([N+](=O)[O-])c(N3CC(C)CC(C)C3)n2)c1 (stereo not given)	1.1	-6	1.8*	1.4*	93*	2
COc1cccc(Nc2nnc(SCC(=O)N(CC(C)C)CC(C)C)s2)c1	1.1	-6	27	31	99*	-6
O=C(c1ccco1)N1CCN(CC(O)COc2ccc3oc4ccccc4c3c2)CC1 (stereo not given)	1.1	-5	90	91	85*	-14
CNCc1sccc1C	1	-3	x	x	-3	-12
C=CCc1ccc(OCC(O)CN2CCC(Cc3ccccc3)CC2)c(OC)c1 (stereo not given)	1	-4	29	22	100*	-5
Cc1csc(NC(=O)C2CCN(S(=O)(=O)c3ccccc3F)CC2)n1	1	0	x	x	20	-11
Cc1nc2c(-c3ccccc3)c(C)nn2c(C)c1CCC(=O)NCc1ccco1	1	-2	103	95	-4	-12
CCN(CC)S(=O)(=O)c1cc(-c2nn(C)c(=O)c3ccccc23)ccc1C	1	-3	65	56	87*	-5
CCN(CC(=O)Nc1ccccc1OC)CC(=O)Nc1sccc1C#N	1.1	-5	x	x	2	-91
COc1ccc(C(=O)Nc2n[nH]c(-c3ccncc3)n2)cc1	1	2	85	95	1	92*
COc1cccc(C(=O)C2CCCN(Cc3cccc(-n4nc(C)cc4C)c3)C2)c1 (stereo not given)	1.1	-8	x	x	9	-9
C/C(=N\NC(=O)COc1ccc(C(C)(C)C)cc1)c1ccc(N2CCOCC2)cc1	1.1	-6	92	85	74*	-5
Cc1ccc(Sc2ccc(CN3CCCC3)cc2[N+](=O)[O-])cc1	1	-1	x	x	82*	-3
